# MBD2 DNA inh: inhibitors of MBD2 binding to methylated DNA, primary screen, biochemical, TR-FRET, DNA-binding domain, human | Methyl-CpG-binding domain protein 2 (Homo sapiens), Q9UBB5 | MBD2 binding to methylated oligonucleotide | inhibition, % at 4.4 µM | 0.31% of 370,000 active | AID 686964, 2013; in the data active means inhibition above about 13%
# B2AR ag: beta2AR agonists driving receptor internalization, primary screen, cell-based, FAP fluorogen, flow cytometry; Beta-2 adrenergic receptor (Homo sapiens), P07550; Am2.2-beta2AR cells; response, % (no concentration beside the values); 0.43% of 340,000 active; AID 504454, 2011;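 active means response above a set limit, near 3 SD of response in nonfluorescent compounds, cut at about 42% in these data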
# Target sequence (P07550 whole entry, looked up): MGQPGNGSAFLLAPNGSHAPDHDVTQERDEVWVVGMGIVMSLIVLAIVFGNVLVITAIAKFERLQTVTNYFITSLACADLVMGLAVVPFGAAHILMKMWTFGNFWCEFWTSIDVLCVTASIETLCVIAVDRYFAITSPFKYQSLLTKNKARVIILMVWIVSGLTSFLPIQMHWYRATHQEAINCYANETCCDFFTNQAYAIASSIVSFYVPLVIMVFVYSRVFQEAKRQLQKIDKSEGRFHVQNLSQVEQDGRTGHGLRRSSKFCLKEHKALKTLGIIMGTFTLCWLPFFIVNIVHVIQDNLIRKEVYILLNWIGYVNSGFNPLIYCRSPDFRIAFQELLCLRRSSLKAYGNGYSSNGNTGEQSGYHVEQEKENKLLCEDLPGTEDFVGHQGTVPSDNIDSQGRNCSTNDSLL
# Rin1-Abl PPI inh: inhibitors of Rin1-Abl protein binding, primary screen, biochemical, TR-FRET; 0.4% of 360,000 active; inhibition, % at 7.35 µM; Tyrosine-protein kinase ABL1 (Homo sapiens) + Ras and Rab interactor 1 (Homo sapiens), …; in the data active means inhibition above about 5%, passing the limit was not always enough
# ABHD5-PLIN5 inh: ABHD5-PLIN5 interaction inhibitors, primary screen, cell lysate, split luciferase complementation, luminescence | inhibition, % at 4 µM | Split G. princeps luciferase complementation, 4 h | AID 602281, 2012 | 0.78% of 360,000 active | Perilipin-5 (Homo sapiens) + 1-acylglycerol-3-phosphate O-acyltransferase ABHD5 (Homo …;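 active means inhibition above the mean inhibition across every tested compound plus 3 SD, cut at about 22% in these data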;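 further: 0% = DMSO only wells and the 100% control is not disclosed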
# UHRF1 binding: UHRF1 methylated DNA binding inhibitors, primary screen, counter-screen for MBD2 inhibitor project, biochemical, TR-FRET, human UHRF1, single concentration. UHRF1 binding to methylated oligo. inhibition, % at 4.4 µM. 0.75% of 370,000 active; in the data active means inhibition above about 21%;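 further: UHRF1 SRA domain binding a hemimethylated CpG hairpin DNA probe; 0% = median of test compound wells and 100% = reference inhibitor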
# Arr AP2 block: inhibitors of beta-arrestin/AP2 binding, primary screen, biochemical, GPCR trafficking, flow cytometry. FITC-arrestin peptide / GST-AP2 beads; AP2 beta2 appendage carries R879A mutation. inhibition, % at 10 µM. beta-arrestin 1 C-terminal peptide binding to AP2 beta2-adaptin appendage (human). AID 504490, 2011. 0.31% of 340,000 active;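 active means inhibition above a set limit, near 3 SD of compounds lacking own fluorescence, cut at about 54% in these data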;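 further: plate controls were DMSO wells for no effect and 5 µM unlabelled arrestin peptide for full effect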
#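 System: GST-tagged AP2 beta2-adaptin appendage (R879A) on 4 µm glutathione beads / Reagent: FITC-arrestin peptide, 50 nM / Detection: HyperCyt-sampled flow cytometry, FL1 channel, ex 488/em 535 nm / Timing: 12 min plus 1 h, RT / Buffer or medium: PBS plus Tween 20 (0.05%) and BSA (0.1%)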
# ABHD5 PLIN5 conf: ABHD5-PLIN5 interaction inhibitors, confirmation, biochemical, luminescence | inhibition, % at 4 µM | 67% of 2,200 active | shares compounds with ABHD5-PLIN5 inh | AID 651612, 2012; in the data active means inhibition above about 23%;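 further: 0% = DMSO vehicle wells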
# HNF4 counter: HNF4 dimerization inhibitors, counter-screen for ABHD5-PLIN5 interaction inhibitor project, biochemical, split-luciferase complementation, luminescence. shares compounds with ABHD5-PLIN5 inh. inhibition, % at 4 µM. 77% of 2,200 active;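 active means mean inhibition across replicate wells exceeding the computed hit threshold, cut at about 13% in these data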;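 further: light from luciferase halves that rejoin when HNF4 fusion proteins dimerize; 0% = DMSO only wells and the 100% control is not given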
# * = called active by the depositor; / = no result given. A selection: hits, their analogues and other compounds. The true share with any hit is near 2.5%.
SMILES,MBD2 DNA inh,B2AR ag,Rin1-Abl PPI inh,ABHD5-PLIN5 inh,UHRF1 binding,Arr AP2 block,ABHD5 PLIN5 conf,HNF4 counter
Cc1ccc(Sc2cc(NCCCO)c([N+](=O)[O-])c3nonc23)cc1,0,19,-2,3,-5,-4,/,/
O=[N+]([O-])c1nccn1CC(O)CCN1CCOCC1 (stereo not drawn),1,/,/,/,-2,/,/,/
O=C1c2ccccc2C(=O)c2c(NCc3cccnc3)cccc21,1,39,-6,-1,-2,6,/,/
O=[N+]([O-])c1ccc(N2CCc3ccccc3C2)nc1,2,8,-1,33*,-1,38,16,20*
COC(=O)CSc1nc(COc2ccccc2)nc2ccccc12,1,1,1,7,1,-4,/,/
CN1C/C(=C/c2ccccc2)N2C(=O)C[C@@H](c3ccccc3)N=C12,-1,/,/,/,0,/,/,/
O=C(NC1CCCCC1)C(c1ccccc1)n1c(=O)c(-c2ccco2)nc2ccccc21 (stereo not drawn),4,/,/,86*,-4,/,97*,54*
O=C(NC1CCCCC1)C(C1CC1)n1c(=O)c(-c2ccco2)nc2ccccc21 (stereo not drawn),-5,/,/,66*,-6,/,71*,34*
Cc1[nH]ccc(=O)c1OCc1ccccc1,2,6,2,0,0,18,/,/
O=C(Cn1sc2ccccc2c1=O)Nc1ccc(Br)cc1,6,/,2,65*,6,/,81*,118*
COc1ccccc1N1CCN(S(=O)(=O)c2ccc3c(c2)CCC(=O)N3)CC1,1,/,/,/,-3,/,/,/
C=CCN1C(=O)C(CC(=O)Nc2ccc(C)cc2)SC1=Nc1c(C)n(C)n(-c2ccccc2)c1=O (stereo not drawn),2,-3,3,-4,0,7,/,/
O=CC1=C(c2ccccc2)Oc2ccccc2O1,-2,67*,3,30*,-2,13,73*,31*
Cc1c(O)ccc2c(CN3CCOCC3)cc(=O)oc12,-6,7,-5,6,-3,-10,/,/
O=C(C=Cc1ccco1)c1ccc2ccccc2c1,3,-1,3,37*,-1,3,64*,54*
COC(=O)C[C@@H]1CC[C@H]2[C@H](COc3ccc(NC(=O)c4ccc(OC)cc4)cc3C(=O)N2C)O1,4,/,/,/,0,/,/,/
CCOc1cc(/C=C2\C(=O)N(Cc3ccco3)C(C)=C2C(=O)OC)ccc1O,-9,24,2,52*,1,6,37*,63*
CCCCN(C)c1nc(-c2ccco2)c2c(c1C#N)CC(C)(C)OC2,1,13,1,28*,0,8,54*,79*
CCN(CC)C(=O)C1=C(C)N(CCCN2CCCC2=O)C(=O)C(CC(=O)NCCc2ccccn2)C1 (stereo not drawn),4,/,0,2,1,/,/,/
CC1CCCCC1NC(=O)/C(C#N)=C/c1ccccc1F (stereo not drawn),10,17,0,34*,25*,2,82*,78*
CC1(C)C2CCC(CN=C(N)CSS(=O)(=O)O)C1C2 (stereo not drawn),7,/,5,61*,-1,/,78*,52*
CC(C)[C@H](NC(=O)c1ccco1)C(=O)OCc1cc(=O)n2c(n1)sc1ccccc12,9,-2,5,-3,3,16,/,/
COc1cccc(CNC(=O)Cc2ccc(NC3=NC4CS(=O)(=O)CC4S3)cc2)c1 (stereo not drawn),1,4,1,0,1,-6,/,/
Cc1nc(N(C)C)c2sc(=S)n(-c3ccccc3)c2n1,6,-1,-1,2,11,-10,/,/
COC(=O)C1CN(Cc2cn(Cc3ccc(F)cc3)nn2)CCS(=O)(=O)N1Cc1ccc(C)cc1 (stereo not drawn),-2,/,/,/,0,/,/,/
SMILES,MBD2 DNA inh,B2AR ag,Rin1-Abl PPI inh,ABHD5-PLIN5 inh,UHRF1 binding,Arr AP2 block,ABHD5 PLIN5 conf,HNF4 counter
COc1cccc(/C=C/c2[nH]c(=O)[nH]c(=O)c2[N+](=O)[O-])c1O,-1,-5,2,32*,-1,11,78*,80*
O=C(C1CC1)C1(C(=O)N2CCOCC2)CC(c2ccccn2)=NO1 (stereo not drawn),2,/,/,/,5,/,/,/
COCCCNC(=O)C[C@H]1C[C@@]2(C(=O)OC)C(=C[C@H](COCc3ccccc3)O[C@@H]2C)N(Cc2ccccc2)C1=O,-7,/,/,/,-2,/,/,/
C=CCN1C(C(=O)OC)CN(Cc2cn(Cc3ccc(Cl)cc3)nn2)CCS1(=O)=O (stereo not drawn),2,/,/,/,16,/,/,/
C=CCN1[C@H](C)COc2cccc(F)c2S1(=O)=O,1,/,/,/,4,/,/,/
Cc1cc(C)cc(C(=O)OCCN2CCN(C3CN(Cc4cn(Cc5ccc([N+](=O)[O-])cc5)nn4)S(=O)(=O)C3)CC2)c1 (stereo not drawn),13,/,/,/,9,/,/,/
COc1ccc(-c2cc(-c3cccs3)nc(OC)c2C#N)cc1OC,-2,5,1,-4,0,17,/,/
O=C(CCN1CCCCC1)c1ccc2c(c1)OCCO2,1,11,1,14,2,-7,/,/
O=C(CSc1nc2ccccc2[nH]1)N1CCCCC1,-1,-7,1,2,-3,2,/,/
Cc1ccc(/C(C#N)=C\c2ccc(N3CCOCC3)o2)cc1,-3,-38,-3,88*,0,-2,62*,106*
CC(C)C[C@@H]1CN=C(N)N1C[C@@H]1CCCN1C[C@H](C)N1C[C@@H](Cc2ccccc2)N(CCc2ccc(Cl)c(Cl)c2)C1=N,/,-8,4,27*,/,-1,14,2
COc1cc(CNCCCN2CCOCC2)cc(Br)c1OCc1ccc(Cl)cc1,-1,39,1,35*,2,0,17,1
COc1ccc([C@H]2OC(=O)C[C@@H]2C(=O)N2CCCCC2)cc1OC,-5,/,/,/,-1,/,/,/
COC(=O)[C@H]1C[C@@]2(n3ccc4ccccc43)c3ccccc3N[C@H]2N1,8,/,/,/,-1,/,/,/
CCCC1CCC2(CCCN2CCOC(=O)Nc2ccc(F)cc2)CC1 (stereo not drawn),-1,/,/,/,-1,/,/,/
COc1ccc(C2=NN(C(=O)COC(=O)c3ccc(S(C)(=O)=O)c([N+](=O)[O-])c3)C(c3ccco3)C2)cc1 (stereo not drawn),-4,22,1,29*,2,-3,51*,90*
